Experimental findings from ChEMBL document CHEMBL4400583, “Camporidines A and B: Antimetastatic and Anti-inflammatory Polyketide Alkaloids from a Gut Bacterium of Camponotus kiusiuensis” (J Nat Prod, 2019) are described below.

Data set [1] concerns MDA-MB-231. The data set is described as follows: Antiinvasive activity against human MDA-MB-231 cells at 40 uM after 48 hrs by crystal violet staining based microscopic method relative to control. In kind it is functional. The gist of the method: (§1)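 Cell invasion assay with MDA-MB-231 human breast cancer cells exposed to 20 or 40 μM compound, sunitinib as positive control. Invasion decrease is relative to untreated control, given as mean ± SD of n = 3, with significance versus control.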

Data set [2] deals with MDA-MB-231. Nature of the data set: Antiproliferative activity against human MDA-MB-231 cells after 72 hrs by SRB assay. The data set is classed as functional, cell-based.
A further data set relates to Enterococcus faecium. The data set is described as follows: Antibacterial activity against Enterococcus faecium. In kind it is functional.
Data set [3] deals with RAW264.7. Nature of the data set: Antiinflammatory activity in mouse RAW264.7 cells assessed as inhibition of LPS-induced nitric oxide production preincubated for 1 hr followed by LPS addition and measured on next day by Griess reagent based assay. In kind it is functional, cell-based. An outline of the steps:
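Mouse macrophages treated with compound, then stimulated with LPS to induce nitric oxide production (iNOS assay). NO suppression was read against LPS-only cells and expressed as IC50. 2-Amino-5,6-dihydro-6-methyl-4H-1,3-thiazine (AMT) was the positive control.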

Another data set has as its system Staphylococcus aureus. The data set is described as follows: Antibacterial activity against Staphylococcus aureus. In kind it is functional.
Another data set deals with A549. Nature of the data set: Antiproliferative activity against human A549 cells after 72 hrs by SRB assay. In kind it is functional, cell-based.
For data set [4], the system named is MDA-MB-231. Nature of the data set: Antimigratory activity against human MDA-MB-231 cells at 20 uM after 48 hrs by wound healing assay relative to control. The data set is classed as functional. The gist of the method: (§2)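 Wound healing (scratch) assay on MDA-MB-231 human breast cancer cells, compound at 20 and 40 μM, sunitinib as positive control. Migration was expressed relative to untreated control as mean ± SD (n = 3), with significance versus control.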

Data set [5] concerns MDA-MB-231. Nature of the data set: Antiinvasive activity against human MDA-MB-231 cells at 20 uM after 48 hrs by crystal violet staining based microscopic method relative to control. The data set is classed as functional. An outline of the steps:
as §1

The subject of another data set is HCT-116. Nature of the data set: Antiproliferative activity against human HCT116 cells after 72 hrs by SRB assay. In kind it is functional, cell-based.
A further data set deals with Aspergillus fumigatus. Nature of the data set: Antifungal activity against Aspergillus fumigatus. In kind it is functional.
The subject of the next data set is Candida albicans. The data set is described as follows: Antifungal activity against Candida albicans. The data set is classed as functional.
In data set [6] the test system is RAW264.7. Nature of the data set: Cytotoxicity against LPS-induced mouse RAW264.7 cells assessed as reduction in cell viability up to 80 uM by MTT assay. The data set is classed as cell-based. The gist of the method: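 Viability of mouse macrophages after co-exposure to LPS and compound, measured by MTT assay. This was run alongside the LPS-induced NO suppression assay to check for cytotoxicity.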

In a further data set the test system is Klebsiella pneumoniae. The data set is described as follows: Antibacterial activity against Klebsiella pneumoniae. The data set is classed as functional.
Data set [7] deals with Trichophyton mentagrophytes. The data set is described as follows: Antifungal activity against Trichophyton mentagrophytes. The data set is classed as functional.
The subject of the next data set is Trichophyton rubrum. The data set is described as follows: Antifungal activity against Trichophyton rubrum. In kind it is functional.
Another data set has as its system Enterococcus faecalis. The data set is described as follows: Antibacterial activity against Enterococcus faecalis. The data set is classed as functional.
The next data set deals with Escherichia coli. Nature of the data set: Antibacterial activity against Escherichia coli. In kind it is functional.
Another data set has as its system Salmonella enterica. Nature of the data set: Antibacterial activity against Salmonella enterica. In kind it is functional.
Another data set concerns SK-HEP1. The data set is described as follows: Antiproliferative activity against human SKHEP1 cells after 72 hrs by SRB assay. The data set is classed as functional, cell-based.
Another data set relates to MCF-10A. The data set is described as follows: Antiproliferative activity against human MCF10A cells after 72 hrs by SRB assay. The data set is classed as cell-based.
The next data set is filed under the species Homo sapiens. Nature of the data set: Antiproliferative activity against human SNU538 cells after 72 hrs by SRB assay. In kind it is functional, cell-based.
Data set [8] has as its system MDA-MB-231. The data set is described as follows: Antimigratory activity against human MDA-MB-231 cells at 40 uM after 48 hrs by wound healing assay relative to control. In kind it is functional. An outline of the steps:
as §2

Data set [9] has as its system MDA-MB-231. The data set is described as follows: Antimigratory activity against human MDA-MB-231 cells after 48 hrs by wound healing assay. In kind it is functional, cell-based. The gist of the method:
as §2

pIC50: −log10 of the molar value. Values after ≈ are worked out from the molar mass of the structure shown. Active and inactive are the calls of the source. No cut-off for these calls is given here.

For `CCCCCC[C@H]1CN(O)[C@H]2C=C/C(=C\C=C\C(=O)O)[C@]23O[C@H]13`, the result with MDA-MB-231 [1], with MDA-MB-231 [2], in the data set on A549, in the data set with MDA-MB-231 [4], in the data set on MDA-MB-231 [5] and in the data set on HCT-116 was inactive. Besides, the result in the data set with SK-HEP1, in the data set filed under Homo sapiens and in the data set with MDA-MB-231 [8] was inactive. For the same molecule, the MIC against Enterococcus faecium was 64 µM (≈ 20.4 µg/mL); in the data set with Staphylococcus aureus, 64 µM (≈ 20.4 µg/mL); in the data set on Aspergillus fumigatus, more than 128 µM; in the data set on Candida albicans, more than 128 µM; in the data set on Klebsiella pneumoniae, 64 µM (≈ 20.4 µg/mL); in data set [7] it was more than 128 µM. For the same molecule, the MIC is more than 128 µM in the data set with Trichophyton rubrum, 64 µM (≈ 20.4 µg/mL) in the data set with Enterococcus faecalis, 64 µM (≈ 20.4 µg/mL) with Escherichia coli and 64 µM (≈ 20.4 µg/mL) in the data set on Salmonella enterica. Further, the pIC50 with RAW264.7 [3] was 4.08. Moreover, the Activity result in the data set on RAW264.7 [6] and with MCF-10A was “Non-Toxic” in each case.
With `CCCCCC[C@H]1CN[C@H]2C=C/C(=C\C=C\C(=O)O)[C@]23O[C@H]13`, the Activity was 36% in the data set on MDA-MB-231 [1]; 50% in the data set with MDA-MB-231 [4]; 20% with MDA-MB-231 [5]; “Non-Toxic” in the data set on RAW264.7 [6]; “Dose-dependent effect” with MDA-MB-231 [9]; “Non-Toxic” with MCF-10A. The same molecule yielded an Activity with MDA-MB-231 [8] of 73%. The outcome with MDA-MB-231 [2], in the data set with A549, in the data set on HCT-116, with SK-HEP1 and in the data set filed under Homo sapiens was inactive. Further, the MIC with Enterococcus faecium was 64 µM (≈ 19.4 µg/mL); in the data set on Staphylococcus aureus, 64 µM (≈ 19.4 µg/mL); against Aspergillus fumigatus it was more than 128 µM; against Candida albicans it was more than 128 µM; with Klebsiella pneumoniae it was 64 µM (≈ 19.4 µg/mL); in data set [7] it was more than 128 µM. In addition, the MIC was more than 128 µM with Trichophyton rubrum, 64 µM (≈ 19.4 µg/mL) against Enterococcus faecalis, 64 µM (≈ 19.4 µg/mL) in the data set on Escherichia coli and 64 µM (≈ 19.4 µg/mL) against Salmonella enterica. Moreover, in the data set on RAW264.7 [3], the pIC50 was 4.77.
